The values that follow come from ChEMBL document CHEMBL1122988, “Studies on antianaphylactic agents. 7. Synthesis of antiallergic 5-oxo-5H-[1]benzopyrano[2,3-b]pyridines” (1985).

Holding throughout (assay type): functional
For test [1], the system named is Rattus norvegicus. The test can be described thus: Anti-passive cutaneous anaphylaxis activity in rat (intravenous administration). The settings on record: read-out: ID50 (the source's name). The method in brief: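 Male Sprague-Dawley rats (8 weeks, ~280 g) were sensitized passively. Antiserum was raised with egg albumin im plus killed B. pertussis ip, and diluted fourfold. Four 0.05-mL intradermal dorsal injections were given, with a 72-h latency. Challenge was iv with 5 mg egg albumin plus 10 mg Evans blue in 1 mL saline. Drug in saline or PEG 400 was given iv immediately before challenge. Dye leakage area was read at 30 min. ID50 came from a least-squares log dose–area fit.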

The subject of test [2] is Rattus norvegicus. The experiment in a line: Compound was evaluated for anti passive cutaneous anaphylaxis activity in nonfasted rats administered oral route. The settings on record: read-out: ID50 (the source's name). The method in brief: (§1)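 Homologous rat PCA in male Sprague-Dawley rats (8 weeks, ~280 g). Skin sites received 72 h of exposure to fourfold-diluted egg albumin antiserum. Drug was suspended in 5% gum arabic and given orally 5 min before iv challenge with egg albumin and Evans blue. Rats were bled 30 min later and dye leakage area (mm2) was measured. ID50 came from least-squares log dose regression, with Fieller fiducial limits.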

Test [3] deals with Rattus norvegicus. The experiment in a line: Compound was evaluated for anti passive cutaneous anaphylaxis activity in nonfasted rat, administered through intravenous route. To be noted: oral, in the assay text read “oral” for “intravenous”, read-out: ID50 (the source's name).
The test system of test [4] is Rattus norvegicus. The test can be described thus: Compound was evaluated for anti passive cutaneous anaphylaxis activity in fasted rat, administered through intravenous route. The settings on record: oral, in the assay text read “oral” for “intravenous”, read-out: ID50 (the source's name).
The subject of test [5] is Rattus norvegicus. The test can be described thus: Compound was evaluated for anti passive cutaneous anaphylaxis activity in fasted rats administered oral route. The settings on record: read-out: ID50 (the source's name). The method in brief: as §1

For `CCc1ccc2oc3nc(O)c(C(=O)O)cc3c(=O)c2c1`, the ED50 with Rattus norvegicus [1] was 0.041 mg/kg.

Consider `CCc1ccc2oc3nc(OC)c(C(=O)O)cc3c(=O)c2c1`, for which, in the test on Rattus norvegicus [1], the ED50 stood at 0.5 mg/kg.

As for `O=C(O)c1cc2c(=O)c3ccccc3oc2nc1O`, the ED50 with Rattus norvegicus [1] is 0.62 mg/kg.

`CC(C)c1ccc2oc3ncc(C(=O)O)cc3c(=O)c2c1`: the ED50 in the test on Rattus norvegicus [2] turned out to be 1.2 mg/kg; with Rattus norvegicus [1], 0.059 mg/kg.

Turning to `CC(C)c1ccc2oc3nc(O)c(C(=O)O)cc3c(=O)c2c1`, in the test on Rattus norvegicus [1], the ED50 is 0.02 mg/kg.

With `CNc1nc2oc3ccc(C(C)C)cc3c(=O)c2cc1C(=O)O`, the ED50 with Rattus norvegicus [1] is 0.39 mg/kg.

In the case of `O=c1c2cc(-c3nn[nH]n3)cnc2oc2ccc3ccccc3c12`, in the test with Rattus norvegicus [1], the ED50 came to 0.84 mg/kg.

With `Cc1cc(C)c2oc3nc(O)c(C(=O)O)cc3c(=O)c2c1`, the ED50 with Rattus norvegicus [1] was determined as 0.12 mg/kg.

`COc1cccc2c(=O)c3cc(C(=O)O)c(O)nc3oc12`: the ED50 in the test with Rattus norvegicus [1] was found to be 0.1 mg/kg.

On to `CCCCc1ccc2oc3nc(N)c(C(=O)O)cc3c(=O)c2c1`, for which the ED50 in the test with Rattus norvegicus [1] was found to be 1.1 mg/kg.

Regarding `COc1cccc2c(=O)c3cc(C(=O)O)c(N)nc3oc12`, the ED50 with Rattus norvegicus [1] worked out at 0.45 mg/kg.

As for `O=C([O-])c1cc(=O)c2c(OCC(O)COc3cccc4oc(C(=O)[O-])cc(=O)c34)cccc2o1.[Na+].[Na+]` [CROMOLYN SODIUM], the ED50 in the test with Rattus norvegicus [1] turned out to be 1.4 mg/kg.

For the molecule `CCc1ccc2oc3nc(N)c(C(=O)O)cc3c(=O)c2c1`, the ED50 with Rattus norvegicus [3] is 5.4 mg/kg; in the test on Rattus norvegicus [1] it was 0.14 mg/kg.

Turning to `CCc1ccc(O)c(C(=O)c2cc(C(=O)O)c(C)nc2O)c1`, the ED50 in the test with Rattus norvegicus [1] is > 20 mg/kg.

As for `CCc1ccc2oc3ncc(C(=O)O)cc3c(=O)c2c1`, the ED50 in the test with Rattus norvegicus [4] turned out to be 0.18 mg/kg; with Rattus norvegicus [3], 0.95 mg/kg; in the test on Rattus norvegicus [1], 0.034 mg/kg.

As to `O=c1c2ccccc2oc2ncc(-c3nn[nH]n3)cc12`, in the test with Rattus norvegicus [1], the ED50 amounted to 0.44 mg/kg.

For `CCCCONc1nc2oc3ccc(C(C)C)cc3c(=O)c2cc1C(=O)O`, the figures for the ED50 with Rattus norvegicus [2] and in the test on Rattus norvegicus [1] were 3.5 mg/kg and 0.028 mg/kg, respectively.

For the molecule `O=C(O)c1cnc2oc3ccccc3c(=O)c2c1`, the ED50 in the test with Rattus norvegicus [1] is 0.63 mg/kg.

For the molecule `CCc1ccc2oc3ncc(-c4nn[nH]n4)cc3c(=O)c2c1`, the ED50 in the test on Rattus norvegicus [2] was found to be 6.4 mg/kg; in the test with Rattus norvegicus [1], 0.11 mg/kg.

Turning to `Cc1ccc2oc3nc(O)c(C(=O)O)cc3c(=O)c2c1`, in the test on Rattus norvegicus [1], the ED50 is 0.1 mg/kg.

On to `CCc1ccc2oc3nc(C)c(C(=O)O)cc3c(=O)c2c1`, for which, in the test with Rattus norvegicus [1], the ED50 came out at 0.73 mg/kg.

`CONc1nc2oc3ccc(C(C)C)cc3c(=O)c2cc1C(=O)O`: the ED50 came to 0.59 mg/kg in the test on Rattus norvegicus [5], 4.6 mg/kg in the test with Rattus norvegicus [2] and 0.0076 mg/kg with Rattus norvegicus [1].

Regarding `Cc1cc(C)c2oc3ncc(-c4nn[nH]n4)cc3c(=O)c2c1`, the ED50 with Rattus norvegicus [1] turned out to be 0.31 mg/kg.

With `CC(C)c1ccc2oc3nc(N)c(-c4nn[nH]n4)cc3c(=O)c2c1`, in the test on Rattus norvegicus [1], the ED50 worked out at 0.064 mg/kg.

For the molecule `CC(C)c1ccc2oc3nc(NO)c(C(=O)O)cc3c(=O)c2c1`, the ED50 with Rattus norvegicus [2] turned out to be 1 mg/kg; with Rattus norvegicus [1], 0.018 mg/kg.

In the case of `CC(C)(C)c1ccc2oc3ncc(-c4nn[nH]n4)cc3c(=O)c2c1`, the ED50 in the test with Rattus norvegicus [2] worked out at 6 mg/kg; with Rattus norvegicus [1] it was 0.047 mg/kg.

For `CCONc1nc2oc3ccc(C(C)C)cc3c(=O)c2cc1C(=O)O`, the ED50 in the test with Rattus norvegicus [1] worked out at 0.014 mg/kg.

On to `CC(C)c1ccc2oc3nc(N)c(C(=O)O)cc3c(=O)c2c1` [AMLEXANOX], for which the ED50 in the test on Rattus norvegicus [5] was 0.73 mg/kg; in the test on Rattus norvegicus [2] it was 6.1 mg/kg; with Rattus norvegicus [1], 0.032 mg/kg.

As for `COc1ccc2oc3nc(O)c(C(=O)O)cc3c(=O)c2c1`, the ED50 in the test with Rattus norvegicus [1] was determined as 0.042 mg/kg.

As for `CONc1nc2oc3ccc(C(C)C)cc3c(=O)c2cc1-c1nn[nH]n1`, the ED50 with Rattus norvegicus [1] worked out at 0.19 mg/kg.

With `CC(C)c1ccc2oc3ncc(-c4nn[nH]n4)cc3c(=O)c2c1`, the ED50 came to 0.034 mg/kg in the test on Rattus norvegicus [5], 0.46 mg/kg in the test with Rattus norvegicus [2] and 0.0096 mg/kg in the test with Rattus norvegicus [1].
